We go through 6 compounds from paper PMC12866962 (Cell host & microbe, 2026).

For data set [1], the target named is T1, BaY2ThsB (Bacillus amyloliquefaciens, UniProt I2C644). The data set is classed as cell-based. The settings on record: for His-ADPR production by ThsB: 500 µM of compound, SPO1-infected B. subtilis Pspank-BaY2ThsB, LC-HRMS.
The target of data set [2] is T1, BaY2ThsB. Briefly: IP6C-ADPR pull-down with BaY2ThsB. The note with it: protein purified from E. coli cells grown with 1.25 mM IP6C. The data set is classed as binding, Bacillus amyloliquefaciens Y2. Put shortly: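 E. coli TOP10 co-expressing DelTM-ThsA-TwinStrep and ThsB-His12 from one pBAD operon was induced at OD600 0.6 with 0.2% L-arabinose, with or without test compound, then grown overnight at 16 °C. ThsB was captured on His-tag magnetic beads, heat-denatured 5 min at 98 °C and centrifuged. Supernatant was analysed by LC-MS (extracted ion chromatogram of conjugate).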

Data set [3] deals with T2, BaY2ThsA^Macro (Bacillus amyloliquefaciens, UniProt I2C645). In words: Saturation transfer difference. The settings on record: 10 µM BaY2ThsA^Macro, 1 mM IP6C-ADPR, competed with 1 mM ADPR. The data set is classed as binding, Bacillus amyloliquefaciens Y2.
Data set [4] addresses T2, BaY2ThsA^Macro. Briefly: IP6C-ADPR and His-ADPR pull-down with BaY2ThsA^Macro. Type of data set: binding, Bacillus amyloliquefaciens Y2.
For data set [5], the system named is EcThsA^Macro. Briefly: ITC experiment. Type of data set: binding, Escherichia coli. A general note: Isothermal titration calorimetry measures the heat released or taken up as one component is titrated into another.
The test system of data set [6] is P. aeruginosa MRSN11538 Thoeris system cloned into P. aeruginosa PAO1. In words: Phage reproduction of Lit1 on P. aeruginosa PAO1:Thoeris II. Type of data set: cell-based, Pseudomonas aeruginosa. The settings on record: PFUs 15 hours post-infection; 1 mM of IP6C, 8.2 mM of nicotinamide. The procedure, abridged:
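Overnight P. aeruginosa diluted 1:100 into LB + 10 mM MgSO4. 180 µL went into wells holding 2 µL test compound stock in DMSO or water. After 30 min at 37 °C, ~10,000 PFU Lit1 was added and OD600 read every 30 min at 37 °C. At 15 h, supernatant (16,000 g, 10 min) was titred by drop plaque assay on undefended P. aeruginosa.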

In data set [7] the test system is Thoeris system in the P. aeruginosa MRSN11538 clinical isolate. Briefly: Phage reproduction of Lit1 on P. aeruginosa MRSN11538. The data set is classed as cell-based, Pseudomonas aeruginosa. The settings on record: PFUs 20 hours post-infection; 1 mM of IP6C, 8.2 mM of nicotinamide.
Data set [8] has as its system P. aeruginosa MRSN11538 Thoeris system cloned into P. aeruginosa PAO1. In words: Thoeris protection in liquid media, P. aeruginosa PAO1:Thoeris + Lit1. Type of data set: cell-based. The settings on record: Pseudomonas aeruginosa, PAO1, read-out: IC50 (inhibition of type II Thoeris in P. aeruginosa PAO1:Thoeris).
Data set [9] relates to BaY2 Thoeris system (type II). Briefly: Thoeris protection in liquid media. The data set is classed as cell-based. The note with it: for Inhibition of BaY2 Thoeris (phage-induced host population lysis), in words: B. subtilis expressing BaY2 Thoeris, phage SPO1, liquid culture.
Data set [10] deals with E. faecalis DS16 Thoeris system cloned into E. faecalis OG1RF. In words: Thoeris protection in liquid media, E. faecalis OG1RF:Thoeris + NPV1. The settings on record: Enterococcus faecalis, read-out: IC50 (inhibition of type II Thoeris in E. faecalis OG1RF:Thoeris). The data set is classed as cell-based.
Data set [11] shares this test system. In words: Phage reproduction of NPV1 on E. faecalis OG1RF:Thoeris. The data set is classed as cell-based, Enterococcus faecalis. The note with it: PFUs 15 hours post-infection; 10 mM of IP6C, 8.2 mM of nicotinamide. The procedure, abridged: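 Overnight E. faecalis was diluted 1:1000 into THB + 10 mM MgSO4 and added to compound-containing wells. After 1 h at 37 °C, ~1,000 PFUs NPV1 were added, with OD600 read every 30 min. At 15 h, culture was spun at 16,000 g for 10 min. Supernatant PFUs were titred by small-drop plaque assay on defenceless E. faecalis and compared with input PFUs. Mean ± SEM, three biological replicates.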

Data set [12] deals with Thoeris system in the P. aeruginosa MRSN11538 clinical isolate. The data set is classed as cell-based. The settings on record: Pseudomonas aeruginosa, read-out: IC50 (sensitization of P. aeruginosa MRSN11538 WT to Lit1). Put shortly: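 Liquid lysis assay. Host overnight culture diluted 1:100 into LB + 10 mM MgSO4; 180 µL added per well over 2 µL test compound stock (DMSO or water); 30 min at 37 °C before ~10,000 PFU Lit1. OD600 recorded every 30 min at 37 °C. Thoeris strength derived from integrated area under the lysis curve, normalized to no-compound and no-defense controls.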

The subject of data set [13] is ThsB (BaY2ThsB or ArThsB). Briefly: Thermal shift assay. Type of data set: binding. The settings on record: 5 µM protein, 1 mM compound, in the presence of NAD+. Put shortly:
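BaY2ThsB or ArThsB was mixed with test compound or buffer in 10 mM HEPES pH 7.5, 150 mM NaCl, 5 mM MgCl2 with NAD+.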

Data set [14] in a line: Quantification of IP6C in polymicrobial model culture. The data set is classed as physicochemical. The note with it: after 24 hours in polymicrobial co-culture with phage, LC-MS/MS. The procedure, abridged: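 In the three phage-plus-compound polymicrobial cultures, 1 µL was sampled at start and at 24 h and quenched in 1 mL 90% acetonitrile. Analysis used a HILIC column with 20 mM ammonium acetate pH 9.2 containing medronic acid versus acetonitrile, gradient at 0.4 mL/min. MRM monitored 162.1→117 (quantifier) and 162.1→78.1 (qualifier), quantified against a pure-standard calibration curve.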

The test system of data set [15] is BaY2 Thoeris system (type II). Briefly: Phage reproduction of SPO1. The data set is classed as cell-based. The note with it: PFUs 15 hours post-infection; 1 mM of compound 1, 333 µM of IP6C, 1 mM of compound 5. Put shortly:
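B. subtilis overnight culture diluted 1:100 in LB; 180 µL added to wells with 2 µL compound stock (DMSO or water). Preincubated 30 min at 30 °C, then ~10,000 PFU SPO1 added; grown at 30 °C, 208 rpm, OD600 every 30 min. After 15 h, cleared supernatant (16,000 g, 10 min) titred by 5 µL drops of 1:10 dilutions on undefended B. subtilis soft-agar lawns.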

Data set [16] in a line: Toxicity test of compounds in mice. Type of data set: in vivo.
In data set [17] the test system is P. aeruginosa PAO1:Thoeris. Briefly: Preliminary phage therapy model in mice infected with PAO1:Thoeris. The settings on record: PAO1:Thoeris i.p. infection, IP6C only. The data set is classed as in vivo, BALB/c mice.
In data set [18] the test system is Streptococcus sanguinis SK36. Briefly: Polymicrobial model culture, S. sanguinis CFUs. The data set is classed as cell-based. The note with it: 300 µM IP6C, 8.5 hours. Put shortly:
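S. aureus USA300, S. sanguinis SK36 and P. aeruginosa PAO1:Thoeris II overnights were mixed 1:1:1, then diluted 1:100 into TSB + 0.5% yeast extract + 10 mM MgSO4. Wells received DMSO or test compound, plus Lit1 (MOI 0.0001) or LB. Incubation was 8.5 h at 37 °C, 5% CO2. CFUs were counted before and after by PBS serial dilution on Streptococcus Selective Agar at 37 °C, 5% CO2. Three replicates.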

Data set [19] deals with Staphylococcus aureus USA300. Briefly: Polymicrobial model culture, S. aureus CFUs. The settings on record: 300 µM IP6C, 8.5 hours. The data set is classed as cell-based.
Data set [20] relates to human cell lines (hTERT RPE-1, HDFn). In words: Human cell viability assay. The data set is classed as cell-based. The note with it: 72 hours, Cell Titer Glo 2.0. Put shortly: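 hTERT RPE-1 and neonatal dermal fibroblasts were kept in DMEM with 10% FBS, penicillin/streptomycin, 37 °C, 5% CO2, and tested mycoplasma-negative. Cells were seeded at 2,000/well. After 24 h, medium was replaced with 0.1% DMSO vehicle or test compound (stock 1 M in DMSO), six replicate wells per dose. Luminescence was read after 72 h and expressed as percent viability relative to vehicle.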

Data set [21] deals with ThsA from Escherichia coli. The settings on record: homologous ThsA from Escherichia coli; cited from earlier work.

T2 sequence (I2C645 83-297): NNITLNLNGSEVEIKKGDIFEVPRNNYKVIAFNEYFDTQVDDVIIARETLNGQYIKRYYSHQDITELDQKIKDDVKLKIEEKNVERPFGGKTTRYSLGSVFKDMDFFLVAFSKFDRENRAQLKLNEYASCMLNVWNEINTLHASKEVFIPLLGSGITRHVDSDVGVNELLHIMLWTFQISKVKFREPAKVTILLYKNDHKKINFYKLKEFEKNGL
T1 sequence (I2C644 whole entry): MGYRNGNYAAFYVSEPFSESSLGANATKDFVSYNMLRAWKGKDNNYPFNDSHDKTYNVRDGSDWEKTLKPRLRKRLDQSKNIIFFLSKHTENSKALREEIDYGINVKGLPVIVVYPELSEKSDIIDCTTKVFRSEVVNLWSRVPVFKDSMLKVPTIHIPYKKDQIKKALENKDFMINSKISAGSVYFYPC

Regarding `NC(=O)c1ccc2n(cc[n+]2[C@@H]2O[C@H](COP(=O)(O)OP(=O)(O)OC[C@H]3O[C@@H](n4cnc5c(N)ncnc54)[C@H](O)[C@@H]3O)[C@@H](O)[C@H]2O)c1` [IP6C-ADPR], in data set [1] (IPTG-inducible BaY2ThsB expression system, cells grown with IP6C, approximated with IP6C-ADPR standard), the “Intracellular concentration of IP6C-ADPR” value is recorded as “around 700 nM”. The “Co-purification of IP6C-ADPR with BaY2ThsB” value in data set [2] was “did not co-purify with BaY2ThsB”. In [3], the “Binding to BaY2ThsA^Macro by STD NMR” value is “binds poorly”. Moreover, in data set [4] (protein co-expressed with BaY2ThsB in E. coli grown with 1.25 mM IP6C), the “IP6C-ADPR detected in purified BaY2ThsA^Macro” value was “no IP6C-ADPR was detected”. In addition, the “Binding to EcThsA^Macro by ITC” value in data set [5] was “did not reveal any interpretable binding”.
As a reminder, the IC50 is the concentration that gives 50% inhibition. For `NC(=O)c1cccnc1` [nicotinamide], the “Phage propagation of Lit1 on P. aeruginosa PAO1:Thoeris II” value in [6] is given as “allowed P. aeruginosa phages to propagate”. The “Phage propagation of Lit1 on P. aeruginosa MRSN11538 WT” value in data set [7] is recorded as “allowed Lit1 phages to successfully propagate”. Moreover, the “His-ADPR production by ThsB” value in data set [1] is on record as “inhibited His-ADPR production”. Moreover, the half-inhibitory concentration (IC50) in data set [8] worked out at 185 µM; in data set [10], 1500 µM; in data set [12], 838 µM. Besides, the “Inhibition of BaY2 Thoeris (phage-induced host population lysis), in words” value in data set [9] (listed as 9) is listed as “fully inhibited the Thoeris defense”. The “Phage proliferation of NPV1 on E. faecalis OG1RF:Thoeris” value in data set [11] was “fully rescued phage proliferation”.
`NC(=O)c1ccc2nccn2c1` [IP6C, imidazo[1,2-a]pyridine-6-carboxamide]: in data set [13], the “Binding to ThsB (melting temperature shift)” value is “no significant binding”. The “Phage propagation of Lit1 on P. aeruginosa PAO1:Thoeris II” value in data set [6] is recorded as “allowed P. aeruginosa phages to propagate”. Moreover, the “Phage propagation of Lit1 on P. aeruginosa MRSN11538 WT” value in data set [7] is “allowed Lit1 phages to successfully propagate”. Besides, the “Intracellular NAD+ level” value in data set [1] (500 µM of IP6C, after SPO1 infection) is “unchanged”. Moreover, in [1], the “His-ADPR production by ThsB” value is reported as “abolished His-ADPR production”. Further, in data set [14], the “Temporal stability: IP6C levels in co-culture” value was “no measurable decrease”. For the same compound, the “Phage reproduction of SPO1 on B. subtilis expressing BaY2 Thoeris” value in data set [15] is “promoted the reproduction of SPO1”. The Toxicity to mice entry in data set [16] (i.p., 50 μL of 20 mg/mL, observed 7 days) is listed as “not toxic”. The “Food intake and body weight of mice” value in [16] (mice treated with IP6C) was “initially eat less and lose weight”. Also, the IC50 in [8] is 19 µM; in [9] (Bacillus amyloliquefaciens, read-out: IC50 (inhibition of BaY2 Thoeris)), 10 µM; in data set [10], 8200 µM; in [12], 116 µM. In addition, the “Survival of mice treated with compound only (no phage)” value in [17] is given as “all mice died within one day”. Moreover, the “S. sanguinis CFUs in polymicrobial mixture” value in [18] is “unaffected”. Besides, the “S. aureus CFUs in polymicrobial mixture” value in data set [19] is “unaffected”. Also, the “Phage proliferation of NPV1 on E. faecalis OG1RF:Thoeris” value in [11] is given as “fully rescued phage proliferation”. Further, the “Amount of His-ADPR bound to BaY2ThsA^Macro” value in data set [4] (E. coli co-expressing BaY2ThsA^Macro and BaY2ThsB grown with 1.25 mM IP6C) was “dramatically decreased”. Further, the “Toxicity to human cell lines” value in [20] is on record as “not toxic”.
As for `N[C@@H](Cc1c[nH]cn1)C(=O)O` [histidine, reference compound], in [13], the “Binding to ThsB (melting temperature shift)” value is “no significant binding”.
Turning to `c1ccn2ccnc2c1` [Compound 26, imidazo[1,2-a]pyridine], in data set [9], the “Inhibition of BaY2 Thoeris (phage-induced host population lysis), in words” value was “weak potency”.
Usually Kd stands for the constant that tells how readily two partners part at equilibrium. As to `Nc1ncnc2c1ncn2[C@@H]1O[C@H](COP(=O)(O)OP(=O)(O)OC[C@H]2OC(O)[C@H](O)[C@@H]2O)[C@@H](O)[C@H]1O` (some centres unmarked) [ADPR], in [21], the equilibrium dissociation constant (Kd) was 4.6 ± 0.5 µM.
